Screening results: PubChem, several laboratories
Most compounds without a hit are left out; they make up all but 1.8% or so of the library.
eLon inh – inhibitors of E. coli Lon protease | 360,000 compounds, 0.42% hits | P0A9M0 | inhibition, % at 7.94 µM | purified E. coli Lon protease, fluorescence polarization; in the data active = inhibition above about 13%, passing the limit was not always enough;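 also: 0% = enzyme with probe and DMSO and 100% = no enzyme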
hiPSC survival – enhancers of human iPSC single-cell survival; hiPSC single-cell survival, ATPlite luminescence; 100% = ROCK inhibitor wells, 0% = DMSO; survival enhancement, % at 20 µM; 360,000 compounds, 0.044% hits; in the data active = survival enhancement above about 18%;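 also: cells exposed to compounds for 16 hours before the ATP read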
MT1-MMP act inh – MT1-MMP (human) activation inhibition; P50281; AID 651647; HT1080 RFP-PRO-GFP cells, GFP/RFP ratio fluorescence, overnight; percent of plate control window, DMSO zero; GFP/RFP ratio change, % at 20 µM; 360,000 compounds, 0.061% hits;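 active = GFP/RFP ratio change of at least 30% with cell ATP level not reduced by more than half and red fluorescence within 50% of control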
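system = RFP-PRO-GFP reporter HT1080 cells | dosing = 20 µM single dose, 1% DMSO | timing = overnight cell settling, then overnight compound exposure, 37 °C, 5% CO2 | read-out basis = GFP/RFP fluorescence ratio | controls = DMSO and RFP-L50D-GFP cell wells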
TbMetRS inhib – Trypanosoma brucei MetRS inhibition; purified T. brucei MetRS, ATP depletion, Kinase-Glo luminescence; AID 624268; 360,000 compounds, 0.4% hits; inhibition, % at 11.9 µM;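 active = inhibition above a per-plate cutoff of the control wells' mean inhibition plus 3 SD, cut at about 5.5% in these data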;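 also: 0% = DMSO wells median and 100% = median of wells with control inhibitor compound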
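Material: T. brucei methionyl-tRNA synthetase, purified; reagent: substrates ATP, L-methionine and bulk Escherichia coli tRNA; dosing: 11.9 µM single point; timing: 15 min plus 2 h at 25 °C; detection: luminescence of leftover ATP; evaluation: % inhibition; control set: DMSO-only wells as low control; replicates: singlicate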
PREPL inh – inhibitors of human prolyl oligopeptidase-like enzyme PREPL. 320,000 compounds, 0.68% hits. AID 2751. recombinant PREPL, fluorescence polarization activity-based probe. inhibition, % at 5.96 µM; in the data active = inhibition above about 43%;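 also: 0% = enzyme with DMSO and 100% = wells lacking enzyme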
Target sequence (Q4J6C6 whole entry, looked up): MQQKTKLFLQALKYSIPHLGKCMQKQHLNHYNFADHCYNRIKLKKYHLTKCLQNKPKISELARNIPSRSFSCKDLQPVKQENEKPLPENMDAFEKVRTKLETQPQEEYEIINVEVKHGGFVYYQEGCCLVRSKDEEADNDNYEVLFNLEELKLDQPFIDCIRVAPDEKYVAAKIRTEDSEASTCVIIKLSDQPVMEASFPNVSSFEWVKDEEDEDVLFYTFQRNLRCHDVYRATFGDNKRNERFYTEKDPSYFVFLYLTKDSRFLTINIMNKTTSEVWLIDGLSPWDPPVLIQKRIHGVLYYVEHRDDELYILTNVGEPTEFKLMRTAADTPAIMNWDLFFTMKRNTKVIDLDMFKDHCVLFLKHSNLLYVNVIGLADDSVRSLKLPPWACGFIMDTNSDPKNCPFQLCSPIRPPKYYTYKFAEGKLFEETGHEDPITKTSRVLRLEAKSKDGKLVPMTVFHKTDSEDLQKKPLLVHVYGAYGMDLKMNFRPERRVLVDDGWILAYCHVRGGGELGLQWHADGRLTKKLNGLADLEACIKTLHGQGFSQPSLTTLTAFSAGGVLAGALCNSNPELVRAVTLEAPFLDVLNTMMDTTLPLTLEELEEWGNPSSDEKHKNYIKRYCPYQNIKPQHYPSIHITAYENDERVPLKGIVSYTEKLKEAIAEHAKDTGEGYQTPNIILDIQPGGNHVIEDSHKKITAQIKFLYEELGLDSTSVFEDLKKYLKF
SKN-1 inh – inhibitors of C. elegans SKN-1; C. elegans VP596 Pgst-4::GFP/RFP ratio, acrylamide-induced, 24 h; inhibition, % at 21.8 µM; 360,000 compounds, 0.49% hits;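 active = interference check ratio from 0.5 to 1.5 plus GFP to RFP signal ratio inhibition reaching or exceeding a fixed threshold, cut at about 30% in these data, passing the limit was not always enough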
Tb MetRS conf – confirmation of Trypanosoma brucei MetRS inhibitors | T. brucei MetRS enzyme, luminescence (ATP depletion) | shares compounds with TbMetRS inhib | 1,400 compounds, 93% hits | inhibition, % at 11.9 µM; in the data active = inhibition above about 7%
Jurkat cytotox – kills Jurkat cells in T. brucei MetRS counterscreen; shares compounds with TbMetRS inhib; Jurkat cells viability, ATP luminescence; inhibition, % at 8.3 µM; 1,400 compounds, 12% hits; AID 624413; in the data active = inhibition above about 15%;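 also: 0% = vehicle and 100% = reference inhibitor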
Tb MetRS inh FP – orthogonal test for Trypanosoma brucei MetRS inhibitors; shares compounds with TbMetRS inhib; purified T. brucei MetRS, fluorescence polarization; inhibition, % at 11.9 µM; 1,400 compounds, 44% hits; AID 651607; in the data active = inhibition above about 17%;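 also: 0% = vehicle wells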
* = called active by the depositor; x = no result given.

SMILES	eLon inh	hiPSC survival	MT1-MMP act inh	TbMetRS inhib	PREPL inh	SKN-1 inh	Tb MetRS conf	Jurkat cytotox	Tb MetRS inh FP
O=C(c1ccncc1)c1ccc(N2CCN(C3CC(=O)N(Cc4cccs4)C3=O)CC2)cc1 (centres undefined)	14	0	-5	6.6*	-8	2	14*	11	6
COc1ccc(CCC2=NCCN2C(CC(C)C)c2nc3ccccc3[nH]2)cc1 (centres undefined)	-13	-1	1	12*	x	3	20*	7	5
COc1cc(-c2nc3ccccn3c2/N=C/c2ccc(F)cc2)ccc1O	-7	3	3	0	10	-3	x	x	x
COc1ccc(C(=O)N(Cc2nc(-c3ccc(C)cc3)no2)C2CCCCC2)cc1OC	-8	0	0	0	7	2	x	x	x
Cc1ccc(C(=O)NCCSc2c(C)[nH]c3ccccc23)cc1[N+](=O)[O-]	7	-2	3	0	8	-4	x	x	x
CC1(C(=O)NS(=O)(=O)c2cccc(C#N)c2)CCN1C(=O)c1ccccc1 (centres undefined)	12	2	-2	0	x	5	x	x	x
Nc1nc(CN2CCc3ccccc3C2)nc(Nc2ccccc2)n1	-1	-1	-6	-1	24	5	x	x	x
O=c1c2cc(Cl)ccc2[nH]c(=S)n1Cc1ccccn1	14	-1	0	6.8*	-2	9	16*	6	3
CCCn1c(NCc2cc(OC)ccc2OC)nc2ccccc21	0	-3	2	11*	2	-7	20*	5	4
CC(C)COC(=O)Nc1nnc(Cc2ccccc2)s1	-1	1	6	10*	-12	14	3	5	4
Cc1ccc(NC(=O)CN(C)C(=O)c2ccc(-n3cncn3)c([N+](=O)[O-])c2)cc1	-9	0	1	10*	7	-9	38*	-1	16
Cc1ccc2nc(C)c(CN3CCN(c4ccc([N+](=O)[O-])cc4Cl)CC3)n2c1	-1	0	5	26*	23	-9	44*	47*	25*
Fc1ccccc1CSc1nc2ncc(Br)cc2[nH]1	1	0	-5	5.9*	9	16	14*	-4	17*
CCOC(=O)C(/C=C(\C#N)C(=O)OCC)=C(/N)N1CCN(c2ccc(Cl)cc2)CC1	-1	-2	5	40*	42	5	49*	-3	24*
COc1cccc(-c2cnc(C(O)c3cc(F)cc(Cl)c3)[nH]2)c1 (centres undefined)	-2	-1	8	20*	x	-2	40*	0	18*
Cc1ccc(OCC(=O)NNC(=O)c2ccc(-n3cncn3)c([N+](=O)[O-])c2)cc1	-11	0	-2	16*	-1	15	41*	-4	17*
CCCCOCCCNc1ncnc2c1[nH]c1ccccc12	0	-4	8	93*	12	-7	106*	44*	95*
CCN1C(=O)C(CC(=O)Nc2ccc(OC)cc2)N(Cc2cccnc2)C1=S (centres undefined)	0	-2	6	0	7	-5	x	x	x
COc1ccc(-n2cc3ccc([N+](=O)[O-])cc3n2)cc1	2	-1	5	1	-24	13	x	x	x
COc1ccccc1-c1nnc(SC(C(=O)c2c[nH]c3ccccc23)c2ccccc2)n1C (centres undefined)	-2	0	-3	13*	23	10	35*	2	11
COc1cc(/C=N/N(C)c2ccccc2)cc(Cl)c1O	3	0	1	-1	19	-4	x	x	x
O=C(CSc1nnc(Cc2ccc(Cl)cc2)o1)Nc1ccccc1	-10	0	2	7.5*	-9	-1	14*	1	10
COc1ccc(OCC(=O)Nc2cccc(-c3nc4ccccc4[nH]3)c2)cc1	-4	0	15	7.1*	-19	7	12*	4	31*
CCN(CC)C(=O)CCCOc1ccc(Cl)cc1Cl	2	2	-3	9.1*	-8	9	16*	13	5
COC(=O)c1ccc(CSc2nnc(Nc3ccc(C)cc3)s2)o1	-2	-5	2	7.5*	13	6	14*	1	8
SMILES	eLon inh	hiPSC survival	MT1-MMP act inh	TbMetRS inhib	PREPL inh	SKN-1 inh	Tb MetRS conf	Jurkat cytotox	Tb MetRS inh FP
CCCNC(=O)C1(C)CCCN(Cc2c(F)cccc2F)C1 (centres undefined)	0	-1	2	0	x	-8	x	x	x
CCc1nc2ccc(C(=O)NCCc3ccccn3)cn2c1N(CC)CCOC	-2	-2	-1	0	x	8	x	x	x
COc1ccc(OCC(=O)Nc2ccc(N3CCN(C(=O)c4ccccc4C)CC3)cc2)cc1	-11	0	5	-1	33	-4	x	x	x
CCOC(=O)c1c(C)oc2c1C(=O)c1ccccc1C2=O	-7	-3	-6	0	15	5	x	x	x
Cc1ccc(-n2c(O)c(C=NCc3ccccn3)c3ccccc3c2=O)cc1C	0	4	-10	-1	21	-2	x	x	x
CCN(C(=O)c1cc(S(=O)(=O)N2CCOCC2)cn1C)c1cccc(C)c1	-9	-2	2	-1	20	-17	x	x	x
CN(CCc1ccccc1)C1CCCN(C(=O)Cn2cccn2)C1 (centres undefined)	-1	-1	-4	1	4	17	x	x	x
COC(=O)c1ccc(COc2cccn3c(N(C)C(=O)CCC4CCCC4)c(C)nc23)cc1	-7	1	-4	0	x	-4	x	x	x
C#CCN(C)CCCOc1ccc(Cl)cc1Cl	-8	0	4	7.3*	-13	-11	18*	6	3
COCCCn1c(SCC(=O)N2CCOCC2)nnc1-c1ccco1	2	0	0	0	-3	5	x	x	x
O=[N+]([O-])c1ccc(OCc2cnc(Cl)s2)c([N+](=O)[O-])c1	-1	-1	7	6.7*	3	1	18*	1	16
Cc1cc(N/N=C/c2ccc(N(C)C)cc2)c2ccccc2n1	-8	0	-3	-1	-4	0	x	x	x
Cn1c(SCc2ccccc2)nnc1-c1c[nH]c2ccccc12	-9	0	3	8.3*	-20	-2	19*	5	6
O=C(COc1ccccc1)Nc1cccc(-c2nc3ccccc3[nH]2)c1	-4	3	4	21*	-14	-1	43*	4	26*
